Legend:
KM12 = assay: Cytotoxicity against human KM12 cells after 48 hrs by SRB assay; assay type: functional; conditions: KM12, 48 h
How it was run: (§1)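 NCI-60 five-dose screen: compounds dissolved in DMSO/H2O, tested at five 10-fold dilutions (10^-4 to 10^-8 M) for 48 h. Growth measured by sulforhodamine B optical density at time zero and after 48 h drug or vehicle exposure. Percentage growth calculated relative to control. GI50 is the molar concentration giving 50% reduction in net cell growth versus day-0 cell numbers.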

[1] = Cytotoxicity against human SKOV3 cells after 48 hrs by SRB assay; assay type: functional; conditions: SK-OV-3, 48 h; how it was run: as §1
[2] = Cytotoxicity against human Caki1 cells after 48 hrs by SRB assay; assay type: functional; conditions: CAKI-1, 48 h; how it was run: as §1
SR = assay: Cytotoxicity against human SR cells after 48 hrs by SRB assay; assay type: functional; how it was run: as §1
SK-MEL-28 = assay: Cytotoxicity against human SK-MEL-28 cells after 48 hrs by SRB assay; assay type: functional; conditions: SK-MEL-28, 48 h; how it was run: as §1
[3] = Cytotoxicity against human LOXIMVI cells after 48 hrs by SRB assay; assay type: functional; conditions: LOX IMVI; how it was run: as §1
[4] = Cytotoxicity against human UACC257 cells after 48 hrs by SRB assay; assay type: functional; conditions: UACC-257, 48 h
How it was run: (§2)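 NCI-60 five-dose screen. Compounds dissolved in DMSO/H2O and tested at five 10-fold dilutions (10^-4 to 10^-8 M) for 48 h. Growth read by sulforhodamine B optical density at time zero and after 48 h of exposure to compound or vehicle. Percent growth calculated against control. GI50 is the molar concentration giving 50% reduction in net cell growth relative to cell number on day 0.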

HT-29 = assay: Cytotoxicity against human HT-29 cells after 48 hrs by SRB assay; assay type: functional; conditions: HT-29, 48 h; how it was run: as §1
[5] = Cytotoxicity against human DU145 cells after 48 hrs by SRB assay; assay type: functional; conditions: DU-145, 48 h; how it was run: as §1
CCRF-CEM = assay: Cytotoxicity against human CCRF-CEM cells after 48 hrs by SRB assay; assay type: functional; how it was run: as §1
A549 = assay: Cytotoxicity against human A549 cells after 48 hrs by SRB assay; assay type: functional; conditions: A549, 48 h; how it was run: as §1
[6] = Cytotoxicity against human OVCAR5 cells after 48 hrs by SRB assay; assay type: functional; conditions: OVCAR-5, 48 h; how it was run: as §1
Tubulin = Tubulin (Sus scrofa, UniProt P02554+P02550); assay: Inhibition of porcine brain tubulin polymerization by spectrophotometric analysis
How it was run: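 Tubulin at 4 mg/mL in cold 80 mM PIPES pH 6.9 with 2 mM MgCl2, 0.5 mM EGTA, GTP and 10% glycerol. Compound (added as 10x stock in 50% DMSO) or DMSO was preincubated 2 min at 37 °C in a prewarmed plate. Cold tubulin was then added, and polymerization at 37 °C was followed by A340 over time. Dose-response, mean ± s.d., n=3.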

A498 = assay: Cytotoxicity against human A498 cells after 48 hrs by SRB assay; assay type: functional; conditions: A498, 48 h; how it was run: as §1
NCI-H522 = assay: Cytotoxicity against human NCI-H522 cells after 48 hrs by SRB assay; assay type: functional; conditions: NCI-H522, 48 h; how it was run: as §1
MCF7 = assay: Cytotoxicity against human MCF7 cells after 48 hrs by SRB assay; assay type: functional; conditions: MCF7, 48 h; how it was run: as §1
[7] = Cytotoxicity against human IGROV1 cells after 48 hrs by SRB assay; assay type: functional; conditions: IGROV-1, 48 h
How it was run: (§3)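 NCI-60 five-dose screen: compounds in DMSO/H2O tested at 10^-4 to 10^-8 M (10-fold steps) for 48 h. Cell mass read by sulforhodamine B optical density at time zero and after exposure to compound or vehicle. GI50 is the concentration giving 50% reduction in net cell growth relative to day-0 cell numbers.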

[8] = Cytotoxicity against human PC3 cells after 48 hrs by SRB assay; assay type: functional; conditions: PC-3, 48 h; how it was run: as §1
NCI-H23 = assay: Cytotoxicity against human NCI-H23 cells after 48 hrs by SRB assay; assay type: functional; conditions: NCI-H23, 48 h; how it was run: as §1
MDA-MB-435 = assay: Cytotoxicity against human MDA-MB-435 cells after 48 hrs by SRB assay; assay type: functional; conditions: MDA-MB-435, 48 h; how it was run: as §1
[9] = Cytotoxicity against human SNB75 cells after 48 hrs by SRB assay; assay type: functional; conditions: SNB-75, 48 h; how it was run: as §1
ACHN = assay: Cytotoxicity against human ACHN cells after 48 hrs by SRB assay; assay type: functional; how it was run: as §1
[10] = Cytotoxicity against human RPMI8226 cells after 48 hrs by SRB assay; assay type: functional; conditions: RPMI-8226, 48 h; how it was run: as §1
[11] = Cytotoxicity against human HCC2998 cells after 48 hrs by SRB assay; assay type: functional; conditions: HCC 2998, 48 h; how it was run: as §1
[12] = Cytotoxicity against human Hs578T cells assessed as reduction of cell viability after 48 hrs by calcein-AM-based fluorescence analysis; assay type: functional; conditions: Hs-578T
How it was run: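 Cells seeded at 3,000 per well in DMEM with 10% FBS and left overnight at 37 °C. A range of compound concentrations or vehicle was then added for 48 h. Cells were washed with DPBS pH 7.4 and loaded with 2 μM calcein-AM for 30 min at 25 °C. Fluorescence read at ex 490/em 520 nm; viability is given relative to untreated control (100%). Mean ± s.d.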

[13] = Cytotoxicity against human OVCAR3 cells after 48 hrs by SRB assay; assay type: functional; conditions: OVCAR-3, 48 h; how it was run: as §1
MDA-MB-231 = assay: Cytotoxicity against human MDA-MB-231 cells after 48 hrs by SRB assay; assay type: functional; conditions: MDA-MB-231, 48 h; how it was run: as §1
SK-MEL-5 = assay: Cytotoxicity against human SK-MEL-5 cells after 48 hrs by SRB assay; assay type: functional; conditions: SK-MEL-5, 48 h; how it was run: as §1
[14] = Cytotoxicity against human SF268 cells after 48 hrs by SRB assay; assay type: functional; conditions: SF-268, 48 h; how it was run: as §1
[15] = Cytotoxicity against human NCI-ADR-RES cells after 48 hrs by SRB assay; assay type: functional; how it was run: as §1
[16] = Cytotoxicity against human HCT15 cells after 48 hrs by SRB assay; assay type: functional; conditions: HCT-15, 48 h; how it was run: as §1
[17] = Cytotoxicity against human HOP62 cells after 48 hrs by SRB assay; assay type: functional; conditions: HOP-62, 48 h; how it was run: as §3
U-251 = assay: Cytotoxicity against human U251 cells after 48 hrs by SRB assay; assay type: functional; conditions: U-251, 48 h; how it was run: as §2
SK-MEL-2 = assay: Cytotoxicity against human SK-MEL-2 cells after 48 hrs by SRB assay; assay type: functional; conditions: SK-MEL-2, 48 h; how it was run: as §1
[18] = Cytotoxicity against human SNB19 cells after 48 hrs by SRB assay; assay type: functional; conditions: SNB-19, 48 h; how it was run: as §1
MDA-MB-468 = assay: Cytotoxicity against human MDA-MB-468 cells after 48 hrs by SRB assay; assay type: functional; conditions: MDA-MB-468, 48 h; how it was run: as §1
786-0 = assay: Cytotoxicity against human 786-0 cells after 48 hrs by SRB assay; assay type: functional; conditions: 786-0, 48 h; how it was run: as §1
[19] = Cytotoxicity against human SW620 cells after 48 hrs by SRB assay; assay type: functional; conditions: SW-620, 48 h; how it was run: as §1
[20] = Cytotoxicity against human OVCAR4 cells after 48 hrs by SRB assay; assay type: functional; conditions: OVCAR-4, 48 h; how it was run: as §1
[21] = Cytotoxicity against human BT549 cells after 48 hrs by SRB assay; assay type: functional; conditions: BT-549, 48 h; how it was run: as §1
NCI-H460 = assay: Cytotoxicity against human NCI-H460 cells after 48 hrs by SRB assay; assay type: functional; conditions: NCI-H460, 48 h; how it was run: as §1
K562 = assay: Cytotoxicity against human K562 cells after 48 hrs by SRB assay; assay type: functional; conditions: K562, 48 h; how it was run: as §1
[22] = Cytotoxicity against human UACC62 cells after 48 hrs by SRB assay; assay type: functional; conditions: UACC-62, 48 h; how it was run: as §2
M14 = assay: Cytotoxicity against human M14 cells after 48 hrs by SRB assay; assay type: functional; conditions: M14, 48 h; how it was run: as §1
[23] = Cytotoxicity against human SF539 cells after 48 hrs by SRB assay; assay type: functional; conditions: SF-539, 48 h; how it was run: as §1
[24] = Cytotoxicity against human UO31 cells after 48 hrs by SRB assay; assay type: functional; conditions: UO-31, 48 h; how it was run: as §2
[25] = Cytotoxicity against human HCT116 cells after 48 hrs by SRB assay; assay type: functional; conditions: HCT-116, 48 h; how it was run: as §1
[26] = Cytotoxicity against human Hs 578T cells after 48 hrs by SRB assay; assay type: functional; how it was run: as §1
[27] = Cytotoxicity against human HL-60(TB) cells after 48 hrs by SRB assay; assay type: functional; conditions: HL-60, 48 h; how it was run: as §1
[28] = Cytotoxicity against human HOP92 cells after 48 hrs by SRB assay; assay type: functional; conditions: HOP-92, 48 h; how it was run: as §1
[29] = Cytotoxicity against human OVCAR8 cells after 48 hrs by SRB assay; assay type: functional; conditions: OVCAR-8, 48 h; how it was run: as §1
SN12C = assay: Cytotoxicity against human SN12C cells after 48 hrs by SRB assay; assay type: functional; how it was run: as §1
[30] = Cytotoxicity against human SF295 cells after 48 hrs by SRB assay; assay type: functional; conditions: SF-295, 48 h; how it was run: as §1
[31] = Cytotoxicity against human MOLT4 cells after 48 hrs by SRB assay; assay type: functional; conditions: MOLT-4, 48 h; how it was run: as §1
[32] = Cytotoxicity against human COLO205 cells after 48 hrs by SRB assay; assay type: functional; conditions: COLO 205, 48 h; how it was run: as §1

## COc1cc(-c2n[nH]nc2-c2cc3ccccc3s2)cc(OC)c1OC
KM12
  GI50: 22 nM
[1]
  GI50: < 10 nM
[2]
  GI50: < 10 nM
SR
  GI50: < 10 nM
SK-MEL-28
  GI50: < 10 nM
[3]
  GI50: < 10 nM
[4]
  GI50: < 10 nM
HT-29
  GI50: 20 nM
[5]
  GI50: < 10 nM
CCRF-CEM
  GI50: 28 nM
A549
  GI50: 23 nM
[6]
  GI50: 42 nM
Tubulin
  IC50: 1700 nM
A498
  GI50: < 10 nM
NCI-H522
  GI50: < 10 nM
MCF7
  GI50: < 10 nM
[7]
  GI50: < 10 nM
[8]
  GI50: 34 nM
NCI-H23
  GI50: < 10 nM
MDA-MB-435
  GI50: < 10 nM
[9]
  GI50: < 10 nM
ACHN
  GI50: < 10 nM
[10]
  GI50: < 10 nM
[11]
  GI50: 36 nM
[12]
  GI50: 10 nM
[13]
  GI50: < 10 nM
MDA-MB-231
  GI50: 14 nM
SK-MEL-5
  GI50: < 10 nM
[14]
  GI50: < 10 nM
[15]
  GI50: < 10 nM
[16]
  GI50: < 10 nM
[17]
  GI50: 15 nM
U-251
  GI50: < 10 nM
SK-MEL-2
  GI50: < 10 nM
[18]
  GI50: < 10 nM
MDA-MB-468
  GI50: < 10 nM
786-0
  GI50: < 10 nM
[19]
  GI50: < 10 nM
[20]
  GI50: 42 nM
[21]
  GI50: < 10 nM
NCI-H460
  GI50: < 10 nM
K562
  GI50: < 10 nM
[22]
  GI50: < 10 nM
M14
  GI50: < 10 nM
[23]
  GI50: < 10 nM
[24]
  GI50: < 10 nM
[25]
  GI50: < 10 nM
[26]
  GI50: < 10 nM
[27]
  GI50: < 10 nM
[28]
  GI50: < 10 nM
[29]
  GI50: < 10 nM
SN12C
  GI50: 48 nM
[30]
  GI50: < 10 nM
[31]
  GI50: 42 nM
[32]
  GI50: < 10 nM

Reference: ChEMBL document CHEMBL3751743, “Synthesis and anti-cancer screening of novel heterocyclic-(2H)-1,2,3-triazoles as potential anti-cancer agents” (Medchemcomm, 2015)
